The target of assay [1] is T1, Progesterone receptor (Homo sapiens, UniProt P06401).
T1 sequence (P06401 whole entry): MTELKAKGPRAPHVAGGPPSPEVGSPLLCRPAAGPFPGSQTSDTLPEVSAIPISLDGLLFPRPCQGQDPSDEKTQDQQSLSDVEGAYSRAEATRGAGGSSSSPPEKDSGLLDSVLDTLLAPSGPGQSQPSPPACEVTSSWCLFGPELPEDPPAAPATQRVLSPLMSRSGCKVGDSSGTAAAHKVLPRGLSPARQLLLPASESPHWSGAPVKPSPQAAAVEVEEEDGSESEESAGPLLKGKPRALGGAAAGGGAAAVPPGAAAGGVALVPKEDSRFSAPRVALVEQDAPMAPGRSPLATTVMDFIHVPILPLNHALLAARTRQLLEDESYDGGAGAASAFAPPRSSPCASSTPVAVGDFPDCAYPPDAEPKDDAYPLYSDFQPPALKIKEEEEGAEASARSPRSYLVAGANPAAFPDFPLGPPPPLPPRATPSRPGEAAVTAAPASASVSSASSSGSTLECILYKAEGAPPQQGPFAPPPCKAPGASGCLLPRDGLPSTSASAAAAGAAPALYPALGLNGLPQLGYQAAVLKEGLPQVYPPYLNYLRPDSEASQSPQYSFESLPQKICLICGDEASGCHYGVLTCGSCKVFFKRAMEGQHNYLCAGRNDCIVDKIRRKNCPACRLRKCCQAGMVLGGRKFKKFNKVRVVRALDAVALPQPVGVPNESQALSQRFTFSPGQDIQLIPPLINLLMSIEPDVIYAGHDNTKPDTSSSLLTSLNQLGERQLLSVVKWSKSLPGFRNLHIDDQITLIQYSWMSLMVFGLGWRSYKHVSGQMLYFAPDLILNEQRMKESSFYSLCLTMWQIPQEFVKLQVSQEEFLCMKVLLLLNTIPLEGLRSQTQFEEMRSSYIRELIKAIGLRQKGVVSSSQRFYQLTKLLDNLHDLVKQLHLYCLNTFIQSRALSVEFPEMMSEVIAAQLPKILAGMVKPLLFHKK
Briefly: In vitro antagonist activity against human progesterone receptor isoform B(hPR-B) in mammalian(CV-1) cells. The class given is functional, cell-based.

For assay [2], the target named is T1, Progesterone receptor. Description: Binding affinity against Baculovirus-Expressed hPR-A.
Assay [3] deals with T2, Androgen receptor (Homo sapiens) (UniProt P10275).
T2 sequence (whole entry): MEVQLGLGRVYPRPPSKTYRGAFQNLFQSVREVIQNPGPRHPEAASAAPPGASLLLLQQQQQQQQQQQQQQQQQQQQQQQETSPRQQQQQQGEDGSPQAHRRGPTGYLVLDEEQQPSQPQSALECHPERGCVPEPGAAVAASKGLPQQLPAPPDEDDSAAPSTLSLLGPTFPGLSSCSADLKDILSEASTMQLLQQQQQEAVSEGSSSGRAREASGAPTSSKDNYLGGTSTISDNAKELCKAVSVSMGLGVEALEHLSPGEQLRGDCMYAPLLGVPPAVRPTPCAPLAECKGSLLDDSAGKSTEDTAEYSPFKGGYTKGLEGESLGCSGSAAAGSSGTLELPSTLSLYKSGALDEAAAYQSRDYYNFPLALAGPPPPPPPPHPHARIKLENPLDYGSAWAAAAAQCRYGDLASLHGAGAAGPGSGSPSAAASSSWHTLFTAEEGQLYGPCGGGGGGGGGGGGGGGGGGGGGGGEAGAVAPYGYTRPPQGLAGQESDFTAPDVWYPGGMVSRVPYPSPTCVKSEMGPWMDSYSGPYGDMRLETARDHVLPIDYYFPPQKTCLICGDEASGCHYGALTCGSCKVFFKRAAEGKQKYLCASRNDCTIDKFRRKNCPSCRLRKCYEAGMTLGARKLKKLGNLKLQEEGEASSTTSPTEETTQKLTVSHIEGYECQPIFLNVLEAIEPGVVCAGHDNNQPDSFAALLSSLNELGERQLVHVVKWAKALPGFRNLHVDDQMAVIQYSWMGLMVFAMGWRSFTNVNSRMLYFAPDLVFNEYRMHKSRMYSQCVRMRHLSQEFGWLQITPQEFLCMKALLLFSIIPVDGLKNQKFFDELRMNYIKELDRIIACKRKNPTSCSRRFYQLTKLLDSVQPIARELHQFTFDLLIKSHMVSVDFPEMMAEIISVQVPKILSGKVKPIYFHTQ

In assay [4] the target is T3, Glucocorticoid receptor (Homo sapiens) (UniProt P04150).
T3 sequence (whole entry): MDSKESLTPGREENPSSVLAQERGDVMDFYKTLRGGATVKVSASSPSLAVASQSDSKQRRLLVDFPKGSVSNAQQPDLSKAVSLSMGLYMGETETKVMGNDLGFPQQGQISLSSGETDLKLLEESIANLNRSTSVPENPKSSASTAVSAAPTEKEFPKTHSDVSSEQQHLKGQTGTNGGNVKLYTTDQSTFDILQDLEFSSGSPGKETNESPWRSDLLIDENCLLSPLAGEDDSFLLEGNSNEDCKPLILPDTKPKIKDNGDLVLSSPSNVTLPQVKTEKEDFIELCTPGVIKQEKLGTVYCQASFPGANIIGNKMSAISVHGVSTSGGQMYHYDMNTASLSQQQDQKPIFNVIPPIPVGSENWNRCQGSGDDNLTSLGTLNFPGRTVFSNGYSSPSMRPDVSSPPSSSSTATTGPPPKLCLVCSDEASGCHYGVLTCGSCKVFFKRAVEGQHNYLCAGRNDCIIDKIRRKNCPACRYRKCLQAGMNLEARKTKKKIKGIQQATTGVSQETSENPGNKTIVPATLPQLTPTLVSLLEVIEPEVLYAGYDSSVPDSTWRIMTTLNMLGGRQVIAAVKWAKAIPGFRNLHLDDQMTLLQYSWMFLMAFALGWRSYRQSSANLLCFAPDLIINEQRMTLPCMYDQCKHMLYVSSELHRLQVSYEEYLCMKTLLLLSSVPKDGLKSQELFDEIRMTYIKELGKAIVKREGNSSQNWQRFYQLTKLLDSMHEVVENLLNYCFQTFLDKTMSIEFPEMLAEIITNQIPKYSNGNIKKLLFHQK

For assay [5], the target named is T4, Mineralocorticoid receptor (Homo sapiens) (UniProt P08235).
T4 sequence (whole entry): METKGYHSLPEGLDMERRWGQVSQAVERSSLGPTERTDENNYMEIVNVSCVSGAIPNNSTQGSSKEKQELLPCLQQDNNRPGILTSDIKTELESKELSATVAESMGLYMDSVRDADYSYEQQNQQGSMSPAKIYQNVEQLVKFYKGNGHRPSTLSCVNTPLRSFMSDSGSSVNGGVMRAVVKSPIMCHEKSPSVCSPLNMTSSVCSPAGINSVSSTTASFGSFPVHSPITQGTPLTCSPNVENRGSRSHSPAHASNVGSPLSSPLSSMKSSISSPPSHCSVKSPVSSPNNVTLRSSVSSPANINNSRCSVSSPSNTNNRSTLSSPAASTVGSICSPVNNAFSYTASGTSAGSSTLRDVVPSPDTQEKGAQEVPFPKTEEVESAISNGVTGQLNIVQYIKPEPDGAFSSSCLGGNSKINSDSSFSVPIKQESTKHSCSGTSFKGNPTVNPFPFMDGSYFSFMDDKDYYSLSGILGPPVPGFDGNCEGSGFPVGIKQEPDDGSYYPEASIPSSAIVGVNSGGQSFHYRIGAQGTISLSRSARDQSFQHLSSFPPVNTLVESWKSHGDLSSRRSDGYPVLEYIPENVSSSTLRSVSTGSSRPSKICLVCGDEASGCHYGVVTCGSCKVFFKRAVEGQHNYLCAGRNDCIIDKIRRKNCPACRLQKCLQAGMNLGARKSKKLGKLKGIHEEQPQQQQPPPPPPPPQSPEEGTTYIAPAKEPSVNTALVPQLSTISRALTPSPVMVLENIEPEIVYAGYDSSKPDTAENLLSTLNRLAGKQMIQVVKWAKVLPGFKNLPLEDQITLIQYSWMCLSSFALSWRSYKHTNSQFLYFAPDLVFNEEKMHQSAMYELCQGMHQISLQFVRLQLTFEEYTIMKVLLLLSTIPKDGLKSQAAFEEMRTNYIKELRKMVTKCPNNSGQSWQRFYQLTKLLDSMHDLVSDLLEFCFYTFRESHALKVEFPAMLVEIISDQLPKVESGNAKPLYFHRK
Description: Antagonist activity against Mineralocorticoid receptor. It counts as functional. The method, boiled down:
(§1)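 hMR antagonist cotransfection assay run with an EC50 concentration of aldosterone as agonist. Potency is the IC50. Efficacy is % of maximal inhibition. Values are the mean ± SEM of at least two independent experiments, or one experiment where marked.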

Assay [6] has as its target Estrogen receptor (Homo sapiens) (UniProt Q92731+P03372).
For assay [7], the target named is T4, Mineralocorticoid receptor (Homo sapiens). Description: Efficacy as percent inhibition of Mineralocorticoid receptor with aldosterone EC50. The method, boiled down:
as §1

Molecules are shown by their SMILES. A value given as a limit tells only on which side of the number the result lay.

Turning to `CC1=CC(C)(C)Nc2ccc(-c3cc(F)cc(F)c3)cc21`, the IC50 against Progesterone receptor [1] stood at 0.079 µM. In addition, the inhibition constant Ki on Progesterone receptor [2] stood at 0.01 µM.
As to `CN(C)c1ccc([C@H]2C[C@]3(C)[C@@H](CC[C@]3(O)CCCO)[C@@H]3CCC4=CC(=O)CCC4=C32)cc1`, the Potency was 0.269 µM in assay [3], 0.027 µM in assay [4] and more than 1 µM in assay [5].
Consider `CC#C[C@]1(O)CC[C@H]2[C@@H]3CCC4=CC(=O)CCC4=C3[C@@H](c3ccc(N(C)C)cc3)C[C@@]21C`, for which the Potency in assay [6] and in assay [5] was more than 1 µM throughout.
Take `CC1=CC(C)(C)Nc2ccc(-c3cc(F)cc(C#N)c3)cc21`: the Efficacy in assay [7] came out at 80%. Also, the Potency in assay [4], in assay [6] and in assay [5] was more than 1 µM in each case.
For `CC1=CC(C)(C)Nc2ccc(-c3cccc(F)c3)cc21`, on Progesterone receptor [1], it took 0.75 µM to reach half-maximal inhibition (IC50). Besides, the inhibition constant (Ki) at Progesterone receptor [2] turned out to be 0.182 µM.
At Progesterone receptor [1], `CC1=CC(C)(C)Nc2ccc(-c3ccccc3)cc21` came in with a half-inhibitory concentration (IC50) of 0.783 µM. Also, the Ki on Progesterone receptor [2] stood at 0.133 µM.
Consider `CC1=CC(C)(C)Nc2ccc(-c3cccc(C#N)c3)cc21`, for which the Potency in assay [3] was 0.227 µM; in assay [4], more than 1 µM; in assay [6] it was more than 1 µM; in assay [5], more than 1 µM. In assay [7], this molecule returned an Efficacy of 94%. Also, half-maximal inhibition at Progesterone receptor [1] (IC50) was put at 0.038 µM. For the same molecule, on Progesterone receptor [2], the inhibitory constant (Ki) is 0.019 µM.
For the molecule `CC1=CC(C)(C)Nc2ccc(-c3cc(F)cc([N+](=O)[O-])c3)cc21`, the concentration for half-maximal inhibition (IC50) against Progesterone receptor [1] stood at 0.07 µM. On Progesterone receptor [2], this molecule registered an inhibition constant Ki of 0.005 µM.

Usually IC50 stands for the concentration that gives 50% inhibition. Read a low IC50 as greater potency. As a reminder, the Ki is a measure of affinity in units of concentration, obtained from inhibition or displacement.

The values above are taken from ChEMBL document CHEMBL1131082, “Discovery and preliminary SAR studies of a novel, nonsteroidal progesterone receptor antagonist pharmacophore” (J Med Chem, 1998).
